Apaf1 inhib: inhibitors of human Apaf-1 apoptosome. hit rate 0.71% among 330,000. inhibition, % at 20 µM. reconstituted apoptosome caspase-3 activity, DEVD-Rh110 fluorescence. AID 489030; active means inhibition of at least 40% at 20 µM;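 further: plate controls were DMSO wells for no effect and DEVD-CHO caspase inhibitor wells for full effect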
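Assay system: Apoptosome proteins | Medium: pH 7.5 Hepes buffer with CHAPS, BSA, DTT | Also added: Cytochrome c and DEVD-Rh110 substrate | Times: 30 min plus 50 min, RT | Detection: Rhodamine 110 fluorescence at Ex 480/Em 540 nm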
proCasp3 act: activates human procaspase-3 | recombinant procaspase-3 D3A, Ac-DEVD-pNA absorbance 405 nm | activation, % at 8.5 µM | hit rate 0.11% among 330,000 | P42574;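 active means activation above the mean of all tested compounds plus 3 SD, cut at about 21% in these data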;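 further: 0% = DMSO alone and 100% = DMSO wells spiked with extra 5 µM PC-3 D3A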
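Assay system – Procaspase-3 D3A mutant · Benchmarks – DMSO low control, extra-enzyme high control · Technique – 405 nm absorbance of p-nitroaniline, reads at 0 and 120 min · Doses – 8.5 µM nominal · Measure – % activation between DMSO and enzyme-spiked controls · Also added – Ac-DEVD-pNA chromogenic peptide substrate · Schedule – 1 h compound preincubation, 2 h substrate hydrolysis at 25 °C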
GSTO1 counter: blocks human GSTO1 in RBBP9 counter-screen; recombinant GSTO1, activity-based probe fluorescence polarization; hit rate 1.1% among 300,000; P78417; inhibition, % at 5.96 µM;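 active means inhibition above the campaign mean inhibition plus 3 SD, cut at about 35% in these data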;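 further: 0% = GSTO1-1 with DMSO and 100% = wells lacking GSTO1-1 enzyme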
proCasp7 act: counter-screen: procaspase-7 (human) activation; recombinant procaspase-7, Ac-DEVD-pNA absorbance 405 nm; D23A/D198A/D206A triple mutant, cannot self-cleave; scale: DMSO 0, 5 µM enzyme 100; activation, % at 8.5 µM; hit rate 0.093% among 330,000; AID 463210;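 active means percent activation above the screen-wide mean plus 3 SD, cut at about 25% in these data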
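Detection: p-Nitroaniline absorbance at 405 nm, read at 0 and 120 min; system: Uncleavable procaspase-7 mutant enzyme; evaluation: % activation from two-timepoint absorbance difference, scaled to controls; times: 1 h enzyme–compound preincubation and 2 h substrate reaction, both 25 °C; buffer or medium: Zinc-free HEPES pH 7.4 with 300 mM NaCl, 0.01% Triton X-100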
ZTA DNA inh: counter-screen for EBNA-1 inhibitors: inhibitors of Epstein-Barr virus ZTA | P03206 | ZTA-DNA binding, fluorescence polarization | inhibition, % at 11 µM | hit rate 0.15% among 320,000; in the data active means inhibition above about 33%
EBNA-1 inhibitor: blocks EBNA-1 binding to DNA; EBNA-1 DNA binding, fluorescence polarization; inhibition, % at 14.8 µM; hit rate 0.34% among 300,000; AID 1950; in the data active means inhibition above about 28%
EBNA-1 confirm: EBNA-1 (EBV) inhibition, confirmation | shares compounds with EBNA-1 inhibitor | Recombinant EBNA-1 DBD, Cy5-DNA fluorescence polarization | inhibition, % at 14.8 µM | hit rate 35% among 830 | AID 2292;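 active means mean inhibition across replicates above a set limit taken from the earlier primary screen, cut at about 28% in these data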;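 further: plate controls were EBNA-1 protein with DMSO for no effect and wells lacking EBNA-1 for full effect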
ZTA DNA inh trip: ZTA (EBV) inhibition, triplicate counter-screen; shares compounds with EBNA-1 inhibitor; Zta-ZRE DNA binding, Cy5 fluorescence polarization; inhibition, % at 11.1 µM; 830 tested, under 10 active; AID 2328;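 active means mean inhibition over triplicates above a set limit taken from the primary EBNA-1 screen, cut at about 37% in these data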;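 further: purified full length Zta protein with Cy5 labeled ZRE DNA probe; 0% = Zta with DMSO and 100% = wells lacking Zta protein; inhibitors lower polarization by freeing the labeled DNA probe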
* marks the source's active call; other numbers are inactive results; / = no result given. A selection: hits, their analogues and other compounds. The true share with any hit is near 1.8%.

SMILES	Apaf1 inhib	proCasp3 act	GSTO1 counter	proCasp7 act	ZTA DNA inh	EBNA-1 inhibitor	EBNA-1 confirm	ZTA DNA inh trip
COc1ccc(OC)c(NC(=O)CCn2ccnc2)c1	1.5	6.1	1.7	-3.9	-11.6	-0.9	/	/
Cc1ccc(NC(=O)CCn2c(=S)oc3ccccc32)cc1	-3.1	-0.9	3.6	10.3	-3.8	42.7*	55.0*	0.7
Cc1cc(NC(=O)CSc2nc(-c3ccc(Cl)cc3)cs2)no1	1.0	0.8	2.1	12.2	14.5	39.5*	7.0	-11.7
CN1CCN(c2nc(-c3ccccn3)nc3ccccc23)CC1	-3.6	-2.7	4.3	7.6	-6.0	62.8*	4.7	-1.9
COc1cc(/C=N/NC(=O)C(=O)/C=C2\NC3(CCCC3)Cc3ccccc32)ccc1O	21.4	-6.8	5.6	-13.0	0.7	-2.1	/	/
NC(=O)c1cccc2ccccc12	-17.3	7.5	8.1	-2.3	7.3	-2.3	/	/
O=C1[C@H]2[C@@H](c3ccc(F)cc3)N3C(=O)N(c4cccc(F)c4)C(=O)[C@@]3(Cc3ccccc3)[C@H]2C(=O)N1C1CCCCC1	14.1	4.0	-6.8	-13.3	5.8	80.7*	9.2	-14.8
COc1cccc(OC)c1C(=O)OCC(=O)NC1CCCCCC1	18.7	2.8	/	-5.5	-4.3	/	/	/
CC(=O)Nc1ccc(NC(=O)c2cc(=O)c3cc(C)c(C)cc3o2)cc1	-2.0	8.6	0.8	2.6	0.3	72.6*	34.7*	1.9
CC(=O)c1cccc(NC(=O)c2cc(S(=O)(=O)N3CCOCC3)cs2)c1	-1.3	7.0	2.2	-2.6	10.5	7.4	/	/
CCOC(=O)c1c(-c2ccc(C)o2)csc1NC(=S)NC(=O)c1ccc(F)cc1	-7.3	10.6	-2.3	4.3	14.6	28.2*	26.0	-3.4
COc1ccc(S(=O)(=O)N2CCOCC2)cc1NC(=O)c1ccccc1-c1ccc(C(F)(F)F)cc1	6.9	-2.5	11.7	1.6	-1.2	31.6*	37.2*	14.2
Cc1ccc(S(=O)(=O)N2CCN(C(=O)CC(C)n3nc(C)c(Cl)c3C)CC2)cc1 (configuration not stated)	8.9	5.2	-8.6	0.6	10.5	-14.9	/	/
CC1(OC(=O)C2CCCC2)C(=O)C=C2C=C(c3ccsc3)N(C3CCCC3)C=C2C1=O (configuration not stated)	25.2	2.3	17.1	-3.4	3.8	6.7	/	/
c1ccc(-c2ccc(C3=Nn4c(nnc4-c4cc(-c5ccccc5)n[nH]4)SC3)cc2)cc1	26.1	2.3	-5.2	6.5	12.2	33.1*	52.4*	24.4
COc1ccc2c(c1)[nH]c1c(=O)n(Cc3ccco3)cnc12	-6.1	-3.4	0.7	-4.3	5.0	37.2*	-1.9	-12.6
COc1ccc(-c2cc3ncnc(Cl)c3s2)cc1	8.5	-5.3	-3.2	-11.2	6.2	-17.4	/	/
Cc1ccc(-c2nc3ccccc3[nH]2)cc1NC(=O)c1sc2cc(Cl)ccc2c1Cl	11.8	0.6	-19.4	3.9	8.2	92.4*	82.8*	19.6
COC(=O)c1ccccc1NC(=O)CN1CCN(c2ccccn2)CC1	15.0	11.1	14.7	-0.3	-6.9	5.7	/	/
O=C(Cc1ccc(-n2cccc2)cc1)NCc1cccs1	-0.3	-3.8	5.4	-0.6	-0.2	32.5*	20.1	1.1
Cc1ccc(C)c(NC(=O)C(Sc2nc3ccccc3c(=O)n2CC(C)C)c2ccccc2)c1 (configuration not stated)	6.2	7.8	0.7	-0.5	-7.1	32.5*	-1.2	1.6
COc1ccc(OC)c(N=Cc2c(O)c3ccccc3oc2=O)c1	-3.7	13.9	-6.3	9.2	-14.2	10.3	/	/
O=C(N/N=C/c1ccc(-c2ccc(S(=O)(=O)Nc3ncccn3)cc2)o1)c1cc2ccccc2cc1O	28.7	-2.0	-2.7	-15.8	27.6	32.3*	46.0*	40.9*
Cc1ccc(NC(=O)COC(=O)CCc2c(C)nc3ncnn3c2C)cc1C	3.7	-4.7	/	7.3	/	/	/	/
O=C(CCc1nc2sc3c(c2c(=O)[nH]1)CCCC3)Nc1ccccc1Cl	14.2	1.5	-0.5	2.8	7.4	38.5*	8.1	-2.2

Screening data from PubChem.
